In ChEMBL document CHEMBL3576792, “Enhancement of antibiotic activity against multidrug-resistant bacteria by the efflux pump inhibitor 3,4-dibromopyrrole-2,5-dione isolated from a Pseudoalteromonas sp” (J Nat Prod, 2015):
Values after ≈ are worked out from the molar mass of the structure shown. Active and inactive are the calls of the source. No cut-off for these calls is given here.

Assays:
Escherichia coli [1] = test: Potentiation of chloramphenicol-induced antibacterial activity Escherichia coli AG102 overexpressing AcrAB-TolC assessed as chloramphenicol MIC by p-iodonitrotetrazolium chloride colorimetric assay; format: functional
Outline: (§1)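 Checkerboard microdilution in Mueller-Hinton broth: two-fold dilutions of antibiotic crossed with dilutions of test compound above, at and below their MICs. Growth was read by INT colorimetric assay, with MIC as the lowest concentration showing no visible growth. FICs and FIC index were derived from these MICs. ΔBC/pABM and ΔBC/pXYM strains were grown with 100 μg/mL ampicillin and 1 mM IPTG.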

Escherichia coli [2] = test: Effect on intracellular H33342 accumulation in Escherichia coli AG100A after 60 mins by efflux inhibition assay; format: functional, organism-based
Outline: (§2)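 AG100 (wild-type K-12) or AG100A (ΔacrAB) cells were grown in Luria broth at 37 °C and 200 rpm to OD600 1.0, PBS-washed and diluted to OD600 0.3. Cells took up 2.5 μM Hoechst 33342 with 22 mM glucose at 37 °C for about 30 min, then compound (0.06–64 μg/mL) or PAβN (15.6 μg/mL) was added. Fluorescence (Ex 350/Em 460 nm) was followed for 60 min and corrected for background. The last four time points were compared to dye-only control by ANOVA with Dunnett's test, run in duplicate.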

Escherichia coli [3] = test: Potentiation of ciprofloxacin-induced antibacterial activity Escherichia coli AG102 overexpressing AcrAB-TolC assessed as ciprofloxacin MIC by p-iodonitrotetrazolium chloride colorimetric assay; format: functional; outline: as §1
Escherichia coli [4] = test: Potentiation of ciprofloxacin-induced antibacterial activity Escherichia coli transformed with plasmid carrying MG1655 deltaBC/pXYM assessed as ciprofloxacin MIC by p-iodonitrotetrazolium chloride colorimetric assay; format: functional; outline: as §1
Escherichia coli [5] = test: Potentiation of erythromycin-induced antibacterial activity Escherichia coli transformed with plasmid carrying MG1655 deltaBC/pXYM assessed as erythromycin MIC by p-iodonitrotetrazolium chloride colorimetric assay; format: functional; outline: as §1
Escherichia coli [6] = test: Potentiation of levofloxacin-induced antibacterial activity Escherichia coli transformed with plasmid carrying MG1655 deltaBC/pABM assessed as levofloxacin MIC by p-iodonitrotetrazolium chloride colorimetric assay; format: functional; outline: as §1
Escherichia coli [7] = test: Potentiation of oxacillin-induced antibacterial activity Escherichia coli transformed with plasmid carrying MG1655 deltaBC/pABM assessed as oxacillin MIC by p-iodonitrotetrazolium chloride colorimetric assay; format: functional, organism-based; outline: as §1
Escherichia coli [8] = test: Potentiation of piperacillin-induced antibacterial activity Escherichia coli AG102 overexpressing AcrAB-TolC assessed as piperacillin MIC by p-iodonitrotetrazolium chloride colorimetric assay; format: functional; outline: as §1
Escherichia coli [9] = test: Potentiation of piperacillin-induced antibacterial activity Escherichia coli transformed with plasmid carrying MG1655 deltaBC/pABM assessed as piperacillin MIC by p-iodonitrotetrazolium chloride colorimetric assay; format: functional, organism-based; outline: as §1
Escherichia coli [10] = test: Potentiation of erythromycin-induced antibacterial activity Escherichia coli AG102 overexpressing AcrAB-TolC by p-iodonitrotetrazolium chloride colorimetric assay; format: functional
Escherichia coli [11] = test: Potentiation of erythromycin-induced antibacterial activity Escherichia coli transformed with plasmid carrying MG1655 deltaBC/pXYM by p-iodonitrotetrazolium chloride colorimetric assay; format: functional
Escherichia coli [12] = test: Potentiation of levofloxacin-induced antibacterial activity Escherichia coli AG102 overexpressing AcrAB-TolC MIC by p-iodonitrotetrazolium chloride colorimetric assay; format: functional
Escherichia coli [13] = test: Potentiation of piperacillin-induced antibacterial activity Escherichia coli transformed with plasmid carrying MG1655 deltaBC/pXYM by p-iodonitrotetrazolium chloride colorimetric assay; format: functional
Escherichia coli K-12 [14] = test: Inhibition of AcrAB-TolC pump in Escherichia coli K-12 AG100 assessed as […] at 4 ug/ml after 60 mins by accumulation assay
Outline: (§3)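 AG100 (wild-type K-12) or AG100A (ΔacrAB) grown in Luria broth at 37 °C and 200 rpm to OD600 1.0, PBS-washed, diluted to OD600 0.3. Cells given 2.5 μM H33342 with 22 mM glucose at 37 °C for ~30 min until stable, then compound (0.06–64 μg/mL) added. Fluorescence (Ex 350/Em 460) read for 60 min, background subtracted. Final 4 time points averaged; one-way ANOVA/Dunnett vs Hoechst-only; n = 8.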

Escherichia coli K-12 [15] = test: Inhibition of AcrAB-TolC pump in Escherichia coli K-12 AG100 assessed as […] at 0.06 ug/ml after 60 mins by accumulation assay; outline: as §3
Escherichia coli [16] = test: Effect on intracellular H33342 accumulation in Escherichia coli AG100A delta acrAB mutant at 64 ug/ml after 60 mins by accumulation assay; format: functional
Outline: (§4)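 Cells grown in Luria broth at 37 °C, 200 rpm to OD600 1.0, then washed twice in PBS and diluted in glucose-free PBS to OD600 0.3. H33342 was used at 2.5 μM with 22 mM glucose at 37 °C and allowed to accumulate for ~30 min. Compound was then added and fluorescence (Ex 350/Em 460 nm) followed for 60 min. Values are the mean RFU of the final 4 min, after media-plus-compound background was subtracted. Run in duplicate, n = 8.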

Escherichia coli [17] = test: Effect on intracellular H33342 accumulation in Escherichia coli AG100A delta acrAB mutant at 4 ug/ml after 60 mins by accumulation assay; format: functional; outline: as §3
Escherichia coli [18] = test: Effect on intracellular H33342 accumulation in Escherichia coli AG100A delta acrAB mutant at 1 ug/ml after 60 mins by accumulation assay; format: functional; outline: as §4
Escherichia coli K-12 [19] = test: Inhibition of AcrAB-TolC pump in Escherichia coli K-12 AG100 assessed as increase in intracellular H33342 fluorescence at 64 ug/ml after 60 mins by efflux inhibition assay; format: cell-based; outline: as §2
Escherichia coli K-12 [20] = test: Inhibition of AcrAB-TolC pump in Escherichia coli K-12 AG100 assessed as increase in intracellular H33342 fluorescence at 4 ug/ml after 60 mins by efflux inhibition assay; format: cell-based
Outline: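 Washed AG100 cells loaded for 60 min with 2.5 μM H33342 plus compound (no glucose, 25 °C). They were then pelleted, resuspended in ice-cold PBS and re-exposed to the same compound concentrations with or without glucose at 37 °C. Fluorescence (Ex 350/Em 460) followed for 30 min, no-glucose values subtracted, data normalized to loaded cells.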

Escherichia coli K-12 [21] = test: Inhibition of AcrAB-TolC pump in Escherichia coli K-12 AG100 assessed as increase in intracellular H33342 fluorescence at 1 ug/ml after 60 mins by efflux inhibition assay; format: cell-based; outline: as §2
Escherichia coli [22] = test: Potentiation of chloramphenicol-induced antibacterial activity Escherichia coli transformed with plasmid carrying MG1655 deltaBC/pABM by p-iodonitrotetrazolium chloride colorimetric assay; format: functional
Escherichia coli [23] = test: Antibacterial activity against Escherichia coli AG102 overexpressing AcrAB-TolC by p-iodonitrotetrazolium chloride colorimetric assay; format: functional
Outline: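 Two-fold broth microdilution in Mueller-Hinton broth, read by p-iodonitrotetrazolium chloride colorimetric assay. MIC is the lowest concentration giving no visible growth. MG1655 ΔacrB ΔtolC strains carrying pABM or pXYM were always cultured with 100 μg/mL ampicillin and 1 mM IPTG. Medium, inoculum and 1% DMSO (final) served as negative control.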

O=C1NC(=O)C(Br)=C1Br
MIC (Escherichia coli [1]): 64 µg/mL
inhibition (Escherichia coli [2]): inactive
MIC (Escherichia coli [3]): 2 µg/mL
MIC (Escherichia coli [4]): 32 µg/mL
MIC (Escherichia coli [5]): 32 µg/mL
MIC (Escherichia coli [6]): 64 µg/mL
MIC (Escherichia coli [7]): inactive
MIC (Escherichia coli [8]): 32 µg/mL
MIC (Escherichia coli [9]): inactive
fractional inhibitory concentration index (FICI) (Escherichia coli [10]): 0.38
fractional inhibitory concentration index (FICI) (Escherichia coli [11]): 0.31
fractional inhibitory concentration index (FICI) (Escherichia coli [12]): 0.36
fractional inhibitory concentration index (FICI) (Escherichia coli [13]): 0.52
RFU (Escherichia coli K-12 [14]): 1130
RFU (Escherichia coli K-12 [15]): 758
RFU (Escherichia coli [16]): 1090
RFU (Escherichia coli [17]): 1200
RFU (Escherichia coli [18]): 1070
RFU (Escherichia coli K-12 [19]): -68
RFU (Escherichia coli K-12 [20]): -101
RFU (Escherichia coli K-12 [21]): -247
fractional inhibitory concentration index (FICI) (Escherichia coli [22]): 0.75
MIC (Escherichia coli [23]): 256 µg/mL (≈ 1000 µM)
